{"source": "ChEMBL document CHEMBL2029207", "about": "“Vascular barrier protective effects of eckol and its derivatives” (Bioorg Med Chem Lett, 2012)", "key": {"HUVEC [1]": {"system": "HUVEC", "test": "Antiinflammatory activity in HUVEC cells assessed as inhibition of LPS-induced hyperpermeability at 10 uM relative to LPS", "type": "functional", "conditions": "Homo sapiens", "procedure,_shortened": "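Primary HUVECs were stimulated with LPS at 100 ng/ml, with or without test agent. Permeability was read as albumin flux across the monolayer in a dual-chamber system, by ELISA at OD650. Percent inhibition is relative to LPS alone, with PBS as the negative control and kaempferol-3-O-sophoroside as the positive control. Values are mean ± S.D. of three experiments.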"}, "Mus musculus [2]": {"species_on_record": "Mus musculus", "test": "Antiinflammatory activity in mouse assessed as inhibition of CMC-Na-induced leukocyte migration into peritoneal cavity at 10 uM relative to CMC-Na", "type": "functional", "procedure,_shortened": "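Mice received 1.0% CMC–Na to induce leukocyte migration, with or without test agent. Leukocytes recovered from the peritoneal cavity were counted (×10^6). Percent inhibition is relative to CMC–Na alone, with PBS and kaempferol-3-O-sophoroside as controls. Values are mean ± S.D. of three experiments.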"}, "HUVEC [3]": {"system": "HUVEC", "test": "Cytotoxicity against HUVEC cells assessed as decrease in cell viability up to 20 uM after 24 hrs", "type": "cell-based", "conditions": "human", "procedure,_shortened": "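HUVECs were exposed to each agent for 24 h and then assessed in cell viability assays.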"}, "HUVEC [4]": {"system": "HUVEC", "test": "Antiinflammatory activity in HUVEC cells assessed as inhibition of LPS-induced monocyte migration at 10 uM relative to LPS", "type": "functional", "conditions": "Homo sapiens", "procedure,_shortened": "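Monocyte transendothelial migration was measured across HUVECs stimulated with LPS at 100 ng/ml. The read-out was a migration index, with percent inhibition calculated against LPS alone. Controls were PBS (negative) and kaempferol-3-O-sophoroside (positive). Values are mean ± S.D. of three independent experiments.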"}, "Mus musculus [5]": {"species_on_record": "Mus musculus", "test": "Antiinflammatory activity in mice assessed as inhibition of acetic acid-induced hyperpermeability at 10 uM relative to acetic acid"}, "HUVEC [6]": {"system": "HUVEC", "test": "Antiinflammatory activity in HUVEC cells assessed as inhibition of […]-induced monocyte binding to endothelial cells at 10 uM relative to control", "conditions": "Homo sapiens"}}, "note": "Active and inactive are the calls of the source. No cut-off for these calls is given here."}
{"smiles": "Oc1cc(O)cc(Oc2c(O)cc(O)c3c2Oc2c(O)cc(Oc4c(O)cc(Oc5c(O)cc(O)c6c5Oc5c(O)cc(O)cc5O6)cc4O)cc2O3)c1", "note": "[DIECKOL]", "values": [{"measurement": "inhibition at 10 µM", "setting": "HUVEC [1]", "value": 74.9, "unit": "%"}, {"measurement": "inhibition (INH)", "setting": "Mus musculus [2]", "value": 69.9, "unit": "%"}, {"measurement": "Activity", "setting": "HUVEC [3]", "value": "Non-toxic"}, {"measurement": "inhibition at 10 µM", "setting": "HUVEC [4]", "value": 71.3, "unit": "%"}, {"measurement": "inhibition at 10 µM", "setting": "Mus musculus [5]", "value": 74.4, "unit": "%"}]}
{"smiles": "CC(=O)Oc1cc(OC(C)=O)cc(Oc2c(OC(C)=O)cc(OC(C)=O)c3c2Oc2c(OC(C)=O)cc(Oc4c(OC(C)=O)cc(Oc5c(OC(C)=O)cc(OC(C)=O)c6c5Oc5c(OC(C)=O)cc(OC(C)=O)cc5O6)cc4OC(C)=O)cc2O3)c1", "values": [{"measurement": "inhibition at 10 µM", "setting": "HUVEC [1]", "value": 49.5, "unit": "%"}, {"measurement": "inhibition (INH)", "setting": "Mus musculus [2]", "value": 56.7, "unit": "%"}, {"measurement": "Activity", "setting": "HUVEC [3]", "value": "Non-toxic"}, {"measurement": "inhibition at 10 µM", "setting": "HUVEC [4]", "value": 50.3, "unit": "%"}, {"measurement": "inhibition at 10 µM", "setting": "Mus musculus [5]", "value": 59.5, "unit": "%"}]}
{"smiles": "Oc1cc(O)cc(Oc2c(O)cc(O)c3c2Oc2c(O)cc(O)cc2O3)c1", "note": "[ECKOL]", "values": [{"measurement": "inhibition at 10 µM", "setting": "HUVEC [1]", "value": 56.5, "unit": "%"}, {"measurement": "inhibition (INH)", "setting": "Mus musculus [2]", "value": 61.7, "unit": "%"}, {"measurement": "inhibition", "setting": "HUVEC [6]", "value": "Active"}, {"measurement": "Activity", "setting": "HUVEC [3]", "value": "Non-toxic"}, {"measurement": "inhibition at 10 µM", "setting": "HUVEC [4]", "value": 59.6, "unit": "%"}, {"measurement": "inhibition at 10 µM", "setting": "Mus musculus [5]", "value": 52, "unit": "%"}]}
{"smiles": "O=c1c(O[C@@H]2O[C@H](CO)[C@@H](O)[C@H](O)[C@H]2O[C@@H]2O[C@H](CO)[C@@H](O)[C@H](O)[C@H]2O)c(-c2ccc(O)cc2)oc2cc(O)cc(O)c12", "values": [{"measurement": "inhibition at 10 µM", "setting": "HUVEC [1]", "value": 76.6, "unit": "%"}, {"measurement": "inhibition (INH)", "setting": "Mus musculus [2]", "value": 69.6, "unit": "%"}, {"measurement": "inhibition at 10 µM", "setting": "HUVEC [4]", "value": 69.5, "unit": "%"}, {"measurement": "inhibition at 10 µM", "setting": "Mus musculus [5]", "value": 73.9, "unit": "%"}]}
{"smiles": "COc1cc(OC)cc(Oc2c(OC)cc(OC)c3c2Oc2c(OC)cc(Oc4c(OC)cc(Oc5c(OC)cc(OC)c6c5Oc5c(OC)cc(OC)cc5O6)cc4OC)cc2O3)c1", "values": [{"measurement": "inhibition at 10 µM", "setting": "HUVEC [1]", "value": 33, "unit": "%"}, {"measurement": "inhibition (INH)", "setting": "Mus musculus [2]", "value": 32.4, "unit": "%"}, {"measurement": "Activity", "setting": "HUVEC [3]", "value": "Non-toxic"}, {"measurement": "inhibition at 10 µM", "setting": "HUVEC [4]", "value": 37.6, "unit": "%"}, {"measurement": "inhibition at 10 µM", "setting": "Mus musculus [5]", "value": 34.7, "unit": "%"}]}
